In ChEMBL document CHEMBL3085669, “Design, synthesis and structure-activity relationship of novel Relacin analogs as inhibitors of Rel proteins” (Eur J Med Chem, 2013):
Active and inactive are the calls of the source. The rule behind the calls is not given here.

Tests used:
Escherichia coli [1] = test: Inhibition of Escherichia coli relA assessed as inhibition of (p)ppGpp synthesis at 1 mM by autoradiography in presence of [alpha32]GTP
Procedure, shortened: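 Purified E. coli RelA assayed in vitro with inhibitor at 1 mM.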

Bacillus subtilis = test: Inhibition of Bacillus subtilis relA assessed as reduction in (p)ppGpp level at 2 mM incubated for 15 mins prior to SHX addition measured after 5 to 10 mins by autoradiography
Procedure, shortened: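 B. subtilis cells grown with inhibitor at 2 mM. Stringent response then induced by adding serine hydroxamate, and intracellular (p)ppGpp measured afterwards.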

Deinococcus radiodurans = test: Inhibition of Deinococcus radiodurans rel/spo assessed as inhibition of (p)ppGpp synthesis by autoradiography in presence of [alpha32]GTP
Procedure, shortened: (§1)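 Cell-free assay on purified Rel enzymes (Rel/Spo from D. radiodurans, RelA from E. coli), with inhibitor tested across varying concentrations.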

Escherichia coli [2] = test: Inhibition of Escherichia coli relA assessed as inhibition of (p)ppGpp synthesis by autoradiography in presence of [alpha32]GTP; procedure, shortened: as §1

Row | SMILES | inhibition (Escherichia coli [1]) | inhibition (Bacillus subtilis) | inhibition (Deinococcus radiodurans) | inhibition (Escherichia coli [2])
1 | CC(C)C(=O)Nc1nc2c(ncn2[C@H]2C[C@H](OC(=O)NC(CCC(=O)O)C(=O)O)[C@@H](COC(=O)N[C@@H](CCC(=O)O)C(=O)O)O2)c(=O)[nH]1 (stereo partly drawn) | 50.6% |  |  | 
2 | CC(C)C(=O)Nc1nc2c(ncn2[C@H]2C[C@H](OC(=O)NCC(=O)NCC(=O)O)[C@@H](COC(=O)NCC(=O)NCC(=O)O)O2)c(=O)[nH]1 | 66.3% |  |  | 
3 | CC(C)C(=O)Nc1nc2c(ncn2[C@H]2C[C@H](OC(=O)NCC(=O)O)[C@@H](COC(=O)N[C@@H](CCC(=O)O)C(=O)O)O2)c(=O)[nH]1 | 52.1% |  |  | 
4 | CC(C)C(=O)Nc1nc2c(ncn2[C@H]2C[C@H](OC(=O)NC(CCC(=O)O)C(=O)NC(CCC(=O)O)C(=O)O)[C@@H](COC(=O)NC(CCC(=O)O)C(=O)NC(CCC(=O)O)C(=O)O)O2)c(=O)[nH]1 (stereo partly drawn) | 80.4% | Active | Dose-dependent effect | Dose-dependent effect

Second part, the molecule after the results:

Row | inhibition (Escherichia coli [1]) | inhibition (Bacillus subtilis) | inhibition (Deinococcus radiodurans) | inhibition (Escherichia coli [2]) | SMILES
5 | 25.6% |  |  |  | CC(C)C(=O)Nc1nc2c(ncn2[C@H]2C[C@H](OC(=O)NCCCCCC(=O)O)[C@@H](COC(=O)NCCCCCC(=O)O)O2)c(=O)[nH]1
6 | 31.2% |  |  |  | CC(C)C(=O)Nc1nc2c(ncn2[C@H]2C[C@H](OC(=O)NCCN(C)C)[C@@H](COC(=O)NCCN(C)C)O2)c(=O)[nH]1
7 | 12% |  |  |  | CC(C)C(=O)Nc1nc2c(ncn2[C@H]2C[C@H](OC(=O)N(CCCN(C)C)CCCN(C)C)[C@@H](COC(=O)N(CCCN(C)C)CCCN(C)C)O2)c(=O)[nH]1
8 | 51.1% | Active |  |  | CC(C)C(=O)Nc1nc2c(ncn2[C@H]2C[C@H](OC(=O)NCC(=O)O)[C@@H](COC(=O)NCC(=O)O)O2)c(=O)[nH]1
9 | 50.4% |  |  |  | CC(C)C(=O)Nc1nc2c(ncn2[C@H]2C[C@H](OC(=O)N[C@@H](CCC(=O)O)C(=O)O)[C@@H](COC(=O)NCC(=O)O)O2)c(=O)[nH]1
